Assay results taken from ChEMBL document CHEMBL3769318, “The Rational Design of Selective Benzoxazepin Inhibitors of the α-Isoform of Phosphoinositide 3-Kinase Culminating in the Identification of (S)-2-((2-(1-Isopropyl-1H-1,2,4-triazol-5-yl)-5,6-dihydrobenzo[f]imidazo[1,2-d][1,4]oxazepin-9-yl)oxy)propanamide (GDC-0326)” (J Med Chem, 2016).

Columns and labels:
[1] = target: Phosphatidylinositol 4,5-bisphosphate 3-kinase catalytic subunit alpha isoform (Homo sapiens, UniProt P42336); assay: Inhibition of recombinant PI3K alpha (unknown origin) using PIP2 as substrate by fluorescence polarization assay; conditions: read-out: Ki(app)
Sequence of Phosphatidylinositol 4,5-bisphosphate 3-kinase catalytic subunit alpha isoform (P42336 whole entry, canonical isoform): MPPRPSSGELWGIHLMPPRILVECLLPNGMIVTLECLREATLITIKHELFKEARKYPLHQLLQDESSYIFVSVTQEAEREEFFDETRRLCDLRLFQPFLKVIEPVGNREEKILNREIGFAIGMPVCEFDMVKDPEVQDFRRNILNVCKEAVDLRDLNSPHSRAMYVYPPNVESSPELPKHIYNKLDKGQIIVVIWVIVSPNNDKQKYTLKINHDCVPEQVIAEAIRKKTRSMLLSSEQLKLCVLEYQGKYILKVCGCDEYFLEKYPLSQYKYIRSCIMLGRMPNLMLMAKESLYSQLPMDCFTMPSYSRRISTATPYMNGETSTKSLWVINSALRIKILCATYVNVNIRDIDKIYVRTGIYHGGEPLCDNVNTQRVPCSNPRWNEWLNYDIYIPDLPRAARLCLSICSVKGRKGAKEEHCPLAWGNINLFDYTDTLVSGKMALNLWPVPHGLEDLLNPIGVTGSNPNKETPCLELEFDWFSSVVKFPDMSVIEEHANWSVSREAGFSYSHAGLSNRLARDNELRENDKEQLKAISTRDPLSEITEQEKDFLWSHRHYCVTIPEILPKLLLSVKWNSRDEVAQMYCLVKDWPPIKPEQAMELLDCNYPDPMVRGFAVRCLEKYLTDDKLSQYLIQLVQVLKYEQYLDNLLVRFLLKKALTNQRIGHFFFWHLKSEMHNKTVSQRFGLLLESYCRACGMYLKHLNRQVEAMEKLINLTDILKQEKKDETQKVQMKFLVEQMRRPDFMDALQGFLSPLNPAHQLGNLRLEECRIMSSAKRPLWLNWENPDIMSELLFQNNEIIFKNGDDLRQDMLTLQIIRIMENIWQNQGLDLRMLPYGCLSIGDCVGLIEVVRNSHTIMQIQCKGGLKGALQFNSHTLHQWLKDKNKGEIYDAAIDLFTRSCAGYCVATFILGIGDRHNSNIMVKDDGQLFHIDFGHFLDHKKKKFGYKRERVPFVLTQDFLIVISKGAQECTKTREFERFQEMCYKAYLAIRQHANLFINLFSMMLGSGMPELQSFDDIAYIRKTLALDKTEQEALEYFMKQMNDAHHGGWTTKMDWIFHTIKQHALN

[2] = Antiproliferative activity against human MCF7-neo/Her2 cells after 3 days by luminescence plate reader method; format: functional, cell-based; conditions: 72 h
[3] = Antiproliferative activity against human PC3 cells after 4 days by luminescence plate reader method; format: functional, cell-based; conditions: PC-3, 96 h
[4] = Plasma protein binding in CD-1 mouse at 5 uM after 4 hrs by LC-MS/MS analysis; format: ADME, cell-free; conditions: mouse, 4 h, 5 µM
How it was run: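 Equilibrium dialysis of pooled plasma (n ≥ 3) spiked with compound at 5 µM total against PBS pH 7.4, 37 °C, 5% CO2, for 4 h; plasma and buffer concentrations measured by LC-MS/MS; percent unbound calculated as buffer/plasma ×100.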

[5] = Cytotoxicity against human KPL4 cells after 4 days by luminescence plate reader method; format: functional, cell-based; conditions: KPL4, 96 h
[6] = Toxicity in SCID beige mouse xenografted with human KPL4 cells; format: organism-based; conditions: in vivo
How it was run: (§1)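 Breast cancer xenografts: MCF7-neo/HER2 grown in nude mice, KPL-4 in scid beige mice. Compound given orally once daily for 21 days at 0.78, 1.56, 3.25, 6.25 or 12.5 mg/kg in 0.5% methylcellulose/0.2% Tween-80, versus vehicle-treated mice. Tolerability judged by body weight loss, with under 10% loss as the criterion.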

[7] = Toxicity in nude mouse xenografted with human MCF7-neo/Her2 cells; format: organism-based; how it was run: as §1
[8] = Clearance in NCR nude mouse at 1 mg/kg, iv; format: ADME, organism-based; conditions: in vivo
[9] = Oral bioavailability in NCR nude mouse at 25 mg/kg; format: ADME, organism-based; conditions: in vivo
animal or person [10] = conditions: Homo sapiens, po, 504 h, read-out: TGI
animal or person [11] = conditions: Homo sapiens, KPL4, po, 504 h, read-out: TGI
Mus musculus [12] = organism: Mus musculus; assay: animal or person; conditions: 1 h, read-out: INH
Mus musculus [13] = assay: Volume of distribution at steady state in NCR nude mouse at 1 mg/kg, iv; conditions: in vivo

Ki [1]	SMILES	EC50 [2]	EC50 [3]	PPB [4]	EC50 [5]	MTD [6]	MTD [7]	clearance [8]	bioavailability [9]	inhibition in vivo at 25 mg/kg (animal or person [10])	inhibition in vivo at 25 mg/kg (animal or person [11])	inhibition in vivo at 25 mg/kg (Mus musculus [12])	Vdss (Mus musculus [13])
0.3 nM	CC(C)n1ncnc1-c1cn2c(n1)-c1ccc(OCC(N)=O)cc1OCC2	200 nM	200 nM										
	Cc1nc(-c2cn3c(n2)-c2ccc(-c4cnn(C(C)(C)C(N)=O)c4)cc2OCC3)n(C(C)C)n1 [TASELISIB]	30 nM		97.5%	10 nM	25 mg/kg	25 mg/kg	3 mL/min/kg	100%	116%	125%	74%	0.3 L/kg
